The target in series [1] is Free fatty acid receptor 1 (Mus musculus) (UniProt Q76JU9). Nature of the series: Agonist activity at mouse GPR40 inducibly expressed in HEK293 cells assessed as increase in intracellular calcium flux measured for 100 secs by FLIPR assay. The format is functional, cell-based. In general terms: A change in cytosolic calcium serves as a functional read-out for many receptors and channels.

Series [2] concerns the target T1, Free fatty acid receptor 1 (Homo sapiens, UniProt O14842). As to the kind of experiment: Agonist activity at human GPR40 inducibly expressed in HEK293 cells assessed as increase in intracellular calcium flux measured for 100 secs by FLIPR assay. It is filed as functional, cell-based.
Series [3] deals with Free fatty acid receptor 1 (Mus musculus, UniProt Q76JU9). Nature of the series: Agonist activity at mouse GPR40 expressed in CHO-A12 cells assessed as increase in intracellular calcium flux measured for 100 secs by FLIPR assay. The format is functional, cell-based.
Free fatty acid receptor 1 (Mus musculus, UniProt Q76JU9), sequence (Q76JU9 whole entry): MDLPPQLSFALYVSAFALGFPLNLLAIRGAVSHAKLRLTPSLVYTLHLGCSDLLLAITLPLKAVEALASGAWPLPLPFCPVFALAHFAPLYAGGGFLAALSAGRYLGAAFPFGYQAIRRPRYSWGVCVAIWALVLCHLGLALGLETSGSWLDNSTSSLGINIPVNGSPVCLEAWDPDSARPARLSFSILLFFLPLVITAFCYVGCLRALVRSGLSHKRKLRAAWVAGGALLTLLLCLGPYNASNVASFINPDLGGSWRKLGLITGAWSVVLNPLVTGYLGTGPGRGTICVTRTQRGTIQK
For series [4], the target named is T2, Peroxisome proliferator-activated receptor gamma (Homo sapiens, UniProt P37231).
T2 sequence (P37231 whole entry): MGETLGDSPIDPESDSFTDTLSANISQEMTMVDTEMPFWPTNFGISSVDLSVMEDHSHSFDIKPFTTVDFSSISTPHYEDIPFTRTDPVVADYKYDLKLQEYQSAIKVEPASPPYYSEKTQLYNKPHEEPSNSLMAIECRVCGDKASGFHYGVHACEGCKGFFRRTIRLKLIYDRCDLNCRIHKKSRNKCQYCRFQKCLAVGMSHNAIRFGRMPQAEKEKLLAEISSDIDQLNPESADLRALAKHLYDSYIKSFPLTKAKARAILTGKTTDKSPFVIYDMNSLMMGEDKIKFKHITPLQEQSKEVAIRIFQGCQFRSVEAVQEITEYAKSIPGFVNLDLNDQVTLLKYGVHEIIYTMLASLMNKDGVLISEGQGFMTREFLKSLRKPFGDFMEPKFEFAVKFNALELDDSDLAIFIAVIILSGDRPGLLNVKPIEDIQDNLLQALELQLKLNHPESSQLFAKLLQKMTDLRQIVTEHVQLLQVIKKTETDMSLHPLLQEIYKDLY
Nature of the series: Transactivation of human Gal4 fused PPARgamma-LBD expressed in HEK293 cells after 18 hrs by luciferase reporter gene assay. The settings on record: human, hek293, 18 h. It is filed as cell-based. Put shortly:
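Gal4 gene reporter transactivation assay for PPARγ; EC50 and Ymax reported.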
In general terms: Reporter assays use an easily measured gene product as a stand-in for the process of interest.

The target of series [5] is T1, Free fatty acid receptor 1. Nature of the series: Agonist activity at human GPR40 expressed in CHO-A12 cells assessed as increase in intracellular calcium flux measured for 100 secs by FLIPR assay. The format is functional, cell-based.
Series [6] concerns the target T1, Free fatty acid receptor 1. As to the kind of experiment: Binding affinity to human GPR40 expressed in HEK293 cell membranes after 1 hr by radioligand displacement based scintillation counting method. Put shortly:
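Binding of human GPR40 measured as Ki against a radioligand. Mean of at least two runs. Displacement of the label appears as a negative slope and potentiation as a positive one.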
Background: Displacement assays read how much labelled ligand stays bound in the presence of the test substance.

Series [7] in a line: Antagonist activity at sodium channel (unknown origin). The settings on record: human.
Series [8] addresses Free fatty acid receptor 1 (Mus musculus) (UniProt Q76JU9). Nature of the series: Intrinsic activity at mouse GPR40 expressed in CHO-A12 cells assessed as increase in intracellular calcium flux at 8.3 uM measured for 100 secs by FLIPR assay […]. The format is functional, cell-based.
Series [9] addresses T3, Nuclear receptor subfamily 1 group I member 2 (Homo sapiens, UniProt O75469).
T3 sequence (O75469 whole entry): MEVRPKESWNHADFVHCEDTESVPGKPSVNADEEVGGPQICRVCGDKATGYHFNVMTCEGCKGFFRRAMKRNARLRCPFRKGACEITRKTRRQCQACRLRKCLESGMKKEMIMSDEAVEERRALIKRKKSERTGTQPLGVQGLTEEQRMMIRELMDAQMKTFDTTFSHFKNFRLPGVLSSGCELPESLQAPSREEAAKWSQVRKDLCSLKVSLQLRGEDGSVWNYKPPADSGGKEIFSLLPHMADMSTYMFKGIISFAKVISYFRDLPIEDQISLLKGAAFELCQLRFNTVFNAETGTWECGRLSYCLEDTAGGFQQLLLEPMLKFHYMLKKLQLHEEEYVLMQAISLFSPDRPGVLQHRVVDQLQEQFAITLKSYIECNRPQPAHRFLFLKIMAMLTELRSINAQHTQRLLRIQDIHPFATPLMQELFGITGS
Nature of the series: Antagonist activity at PXR (unknown origin). It is filed as ADME.

Series [10] can be described thus: AUC (0 to 4 hrs) in C57BL/6J mouse at 10 mg/kg, po. The note with it: in vivo. Also on record: time < 4 hr, dose 10 mg/kg, route oral. It is filed as ADME, organism-based.
In series [11] the target is T1, Free fatty acid receptor 1. As to the kind of experiment: Intrinsic activity at human GPR40 transfected in HEK293 cells assessed as induction of cAMP accumulation at 16.7 uM incubated for 30 to 45 mins by HTRF assay relative to […]. It is filed as functional, cell-based.
Series [12] has as its target Free fatty acid receptor 1 (Mus musculus) (UniProt Q76JU9). As to the kind of experiment: Agonist activity at GPR40 in mouse STC1 cells assessed as induction of GLP-1 secretion measured after 1 hr by HTRF assay. It is filed as cell-based.
For series [13], the target named is T1, Free fatty acid receptor 1. As to the kind of experiment: Partial agonist activity at human GPR40 inducibly expressed in HEK293 cells assessed as increase in intracellular calcium flux measured for 100 secs by FLIPR assay. The format is functional, cell-based.
A short description of series [14]: Cmax in C57BL/6J mouse at 10 mg/kg, po. It is filed as ADME, organism-based. Further details: dose 10 mg/kg, route oral. The note with it: in vivo.
Another series has as its system Mus musculus. As to the kind of experiment: Antidiabetic activity in C57BL/6J mouse assessed as reduction of plasma glucose excursion at 10 to 100 mg/kg, po pretreated for 1 hr followed by glucose challenge measured up to 120 mins by iGTT. The format is functional, organism-based.
In series [15] the target is T1, Free fatty acid receptor 1. As to the kind of experiment: Agonist activity at human GPR40 transfected in HEK293 cells assessed as induction of cAMP accumulation incubated for 30 to 45 mins by HTRF assay. The format is functional, cell-based.

The source made the active and inactive calls. The calls are words filed in the database; no cut-off is given here.

Free fatty acid receptor 1 (Mus musculus), sequence (Q76JU9 whole entry): as the sequence (Q76JU9 whole entry) above
T1 sequence (O14842 whole entry): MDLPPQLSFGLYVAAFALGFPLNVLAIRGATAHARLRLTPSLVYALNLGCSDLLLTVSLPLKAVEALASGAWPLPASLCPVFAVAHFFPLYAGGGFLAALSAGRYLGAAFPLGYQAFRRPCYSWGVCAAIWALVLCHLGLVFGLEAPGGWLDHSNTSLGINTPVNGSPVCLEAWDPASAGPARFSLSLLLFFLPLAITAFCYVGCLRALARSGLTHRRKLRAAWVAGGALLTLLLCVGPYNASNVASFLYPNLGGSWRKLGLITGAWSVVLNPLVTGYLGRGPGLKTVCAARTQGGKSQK

With `COc1ccc(F)c(-c2ccc(Cc3ccc(N4CC(C(F)(F)F)CC4CC(=O)O)cc3)c(C)c2)c1` (mixture of isomers), the result in series [1] and in series [2] was Active.
Consider `Cc1ccccc1Cc1ccc(N2CCC[C@H]2CC(=O)O)cc1`, for which the EC50 (in general, the concentration needed to bring the measured effect to its halfway point) in series [3] is greater than 33000 nM; in [5], 150 nM. Further, in series [4], the Activity result is reported as “Not Active”. In addition, the Ki – broadly, the dissociation constant of the complex between target and ligand, obtained from inhibition or displacement – in [6] amounted to 1300 nM.
For the compound `Cc1ccccc1COc1ccc(N2CCC[C@H]2CC(=O)O)cc1`, the “inhibition (INH)” value in series [7] and in [9] was “Active” throughout. Further, the EC50 in series [3] turned out to be 3400 nM; in [5], 190 nM. Also, the Intrinsic activity in series [8] is 41 to 73%.
`Cc1ccccc1Oc1ccc(N2C[C@@H](C(F)(F)F)C[C@H]2CC(=O)O)cc1`: the AUC(0-t) (as a rule, exposure summed from dosing to a finite time, without extrapolation to infinity) at 4 h in series [10] stood at 7 µM·h. The Intrinsic activity was determined as 5% in [11] and 84% in series [8]. Moreover, the result (in series [12]; in the series with Mus musculus) was inactive. The EC50 in series [3] is 330 nM; in [5], 73 nM; in [15] it was greater than 20000 nM. Besides, in series [13], the result was Active. Moreover, the Cmax (commonly the maximum level reached in the sampled fluid or tissue) in [14] stood at 4.7 µM. Further, in series [6], the Ki lay within 35 to 39 nM.
